The record followed here is ChEMBL document CHEMBL1125330, “N-substituted pyrazino[2,3-c][1,2,6]thiadiazine 2,2-dioxides. A new class of diuretics” (J Med Chem, 1992).

The test system of series [1] is Rattus norvegicus. As to the kind of experiment: Volume of urine 1 hr after the compound was administered 125 mg/kg po in rat. Details: dose 125 mg/kg, route oral. The series is classed as ADME, organism-based. The note with it: in vivo. The method, boiled down:
(§1)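 Onset/duration protocol: male Sprague-Dawley rats (HC/CFY, 175-200 g), food and water withdrawn for 18 h before and during the test. Single gavage dose in 1% carboxymethyl cellulose/0.1% Tween 80 (0.5 mL/100 g bw), then distilled water load (2.5 mL/100 g bw po). Two rats per metabolic cage, six pairs per group. Urine collected at 0-1, 1-2, 2-3, 3-4 and 4-6 h; Na+ by flame photometry. Vehicle controls; nonpaired Student t-test.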

For series [2], the system named is Rattus norvegicus. The series is described as follows: Urinary sodium 6 hr after the compound was administered 125 mg/kg po in rat. The class given is ADME, organism-based, Urine. Details: dose 125 mg/kg, route oral. The following applies: in vivo. The method, boiled down:
as §1

Series [3] deals with Rattus norvegicus. The series is described as follows: Mean potassium excretion in rats when compound administered at 160 mg/kg po and vehicle dosed at 631.76 umol/kg. The class given is ADME, organism-based. Details: dose 160 mg/kg, route oral. The note with it: in vivo. The method, boiled down:
(§2)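 Male Sprague-Dawley rats (HC/CFY, 175-200 g), no food or water for 18 h before and during the test. Single gavage dose (2.5-160 mg/kg; vehicle 1% carboxymethyl cellulose/0.1% Tween 80, 0.5 mL/100 g bw), then distilled water 2.5 mL/100 g bw po. Individual metabolic cages, 6 h urine. K+ by flame photometry, Cl- colorimetric, as mequiv/6 h/kg bw; unpaired Student t-test vs control.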

Series [4] deals with Rattus norvegicus. As to the kind of experiment: Volume of urine 4 hr after the compound was administered 125 mg/kg po in rat. The series is classed as ADME, organism-based. Details: dose 125 mg/kg, route oral. The note with it: in vivo. The method, boiled down:
as §1

The subject of series [5] is Rattus norvegicus. The series is described as follows: Mean urinary output in rats when compound administered at 20 mg/kg po and vehicle dosed at 78.97 umol/kg. Details: dose 20 mg/kg, route oral. The note with it: in vivo. The class given is ADME, organism-based, Urine. In outline: (§3)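 Water-loaded male Sprague-Dawley rats (HC/CFY, 175-200 g) fasted and without water for 18 h. Oral gavage of 2.5-160 mg/kg in 1% CMC with 0.1% Tween 80, then distilled water 2.5 mL/100 g po. Urine collected 6 h in metabolic cages, mean output in mL/6 h/kg bw. Unpaired Student t-test against vehicle; dose-response by linear regression.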

Series [6] deals with Rattus norvegicus. The series is described as follows: Mean sodium excretion in rats when compound administered at 40 mg/kg po and vehicle dosed at 157.94 umol/kg. Details: dose 40 mg/kg, route oral. The note with it: in vivo. The class given is ADME, organism-based. The method, boiled down: (§4)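 Male Sprague-Dawley rats (HC/CFY, 175-200 g) fasted and water-deprived 18 h before and during the test. Dosed by gavage at 2.5-160 mg/kg in 1% carboxymethyl cellulose/0.1% Tween 80, 0.5 mL/100 g bw. Immediately hydrated with water (2.5 mL/100 g bw, po). Urine collected 6 h in metabolic cages; Na+ and K+ by flame photometry; mean mequiv/6 h/kg bw; nonpaired Student t-test.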

Series [7] has as its system Rattus norvegicus. As to the kind of experiment: Mean potassium excretion in rats when compound administered at 40 mg/kg po and vehicle dosed at 157.94 umol/kg. Details: dose 40 mg/kg, route oral. The note with it: in vivo. The class given is ADME, organism-based. In outline: as §4
Series [8] concerns Rattus norvegicus. As to the kind of experiment: Mean sodium excretion in rats when compound administered at 10 mg/kg po and vehicle dosed at 39.48 umol/kg. The series is classed as ADME, organism-based. Details: dose 10 mg/kg, route oral. The following applies: in vivo. In outline: as §4
Series [9] is described as follows: Acute toxicity in mice when given po. The series is classed as organism-based. The following applies: mouse, in vivo, read-out: DL50 (the source's name). The method, boiled down:
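Male Swiss mice (SPF, HC/CFLP strain, 20–25 g), oral dosing; mortality followed over 15 days; LD50 derived by the Litchfield and Wilcoxon method.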

In series [10] the test system is Rattus norvegicus. As to the kind of experiment: Mean Chlorine excretion in rats when compound administered at 20 mg/kg po and vehicle dosed at 78.97 umol/kg. The series is classed as ADME, organism-based. Details: dose 20 mg/kg, route oral. The following applies: in vivo. In outline: as §2
Series [11] has as its system Rattus norvegicus. The series is described as follows: Mean Chlorine excretion in rats when compound administered at 2.5 mg/kg po and vehicle dosed at 9.87 umol/kg. The class given is ADME, organism-based. Details: dose 2.5 mg/kg, route oral. The following applies: in vivo. The method, boiled down: as §2
Series [12] deals with Rattus norvegicus. As to the kind of experiment: Mean Chlorine excretion in rats when compound administered at 80 mg/kg po and vehicle dosed at 315.88 umol/kg. The series is classed as ADME, organism-based. Details: dose 80 mg/kg, route oral. The following applies: in vivo. The method, boiled down: as §2
The subject of series [13] is Rattus norvegicus. The series is described as follows: Mean potassium excretion in rats when compound administered at 80 mg/kg po and vehicle dosed at 315.88 umol/kg. The series is classed as ADME, organism-based. Details: dose 80 mg/kg, route oral. The note with it: in vivo. The method, boiled down: as §4
In series [14] the test system is Rattus norvegicus. The series is described as follows: Mean sodium excretion in rats when compound administered at 160 mg/kg po and vehicle dosed at 631.76 umol/kg. The series is classed as ADME, organism-based. Details: dose 160 mg/kg, route oral. The following applies: in vivo. The method, boiled down: as §4
The test system of series [15] is Rattus norvegicus. The series is described as follows: Mean urinary output in rats when compound administered at 40 mg/kg po and vehicle dosed at 157.94 umol/kg. The series is classed as ADME, organism-based, Urine. Details: dose 40 mg/kg, route oral. The following applies: in vivo. The method, boiled down: as §3
Series [16] concerns Rattus norvegicus. As to the kind of experiment: Mean urinary output in rats when compound administered at 2.5 mg/kg po and vehicle dosed at 9.87 umol/kg. Details: dose 2.5 mg/kg, route oral. The class given is ADME, organism-based, Urine. The note with it: in vivo. The method, boiled down: as §3
Series [17] concerns Rattus norvegicus. As to the kind of experiment: Mean urinary output in rats when compound administered at 160 mg/kg po and vehicle dosed at 631.76 umol/kg. The series is classed as ADME, organism-based, Urine. Details: dose 160 mg/kg, route oral. The following applies: in vivo. The method, boiled down:
as §3

In series [18] the test system is Rattus norvegicus. The series is described as follows: Volume of urine 3h after the compound was administered 125 mg/kg po in rat. Details: dose 125 mg/kg, route oral. The series is classed as ADME, organism-based. The note with it: in vivo. In outline:
as §1

The subject of series [19] is Rattus norvegicus. As to the kind of experiment: Urinary sodium 1 hr after the compound was administered 125 mg/kg po in rat. The series is classed as ADME, organism-based, Urine. Details: dose 125 mg/kg, route oral. The note with it: in vivo. The method, boiled down: (§5)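 Onset and duration study in fasted, water-loaded male Sprague-Dawley rats housed two per metabolic cage, six pairs per group. Single oral dose given, then water 2.5 mL/100 g po. Urine volume and sodium (flame photometry) measured over 0-1, 1-2, 2-3, 3-4 and 4-6 h intervals. Mean values compared with vehicle by Student t-test.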

For series [20], the system named is Rattus norvegicus. The series is described as follows: Mean potassium excretion in rats when compound administered at 0 mg/kg po and vehicle dosed at 0 umol/kg. The series is classed as ADME, organism-based. Details: dose 0 mg/kg, route oral. The note with it: in vivo. In outline:
as §2

The subject of series [21] is Rattus norvegicus. As to the kind of experiment: Dose required to produce an excretion of 2 mequiv of Na+/kg bw/6h vs control groups. The class given is functional. In outline:
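Male Sprague-Dawley rats (HC/CFY, 175-200 g), fasted and water-deprived 18 h before and during the test. Compound dosed by gavage in 1% carboxymethyl cellulose/0.1% Tween 80, then water load 2.5 mL/100 g bw po. Urine collected 6 h in metabolic cages; Na+ by flame photometry. Effective doses vs vehicle controls derived by linear regression of dose-response data.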

The test system of series [22] is Rattus norvegicus. As to the kind of experiment: Urinary sodium 3h after the compound was administered 125 mg/kg po in rat. The series is classed as ADME, organism-based, Urine. Details: dose 125 mg/kg, route oral. The following applies: in vivo. The method, boiled down:
as §5

Series [23] concerns Rattus norvegicus. As to the kind of experiment: Mean Chlorine excretion in rats when compound administered at 0 mg/kg po and vehicle dosed at 0 umol/kg. The following applies: in vivo. The class given is ADME, organism-based. Details: dose 0 mg/kg, route oral.

Turning to `Nc1nc(N)c2nc(-c3ccccc3)c(N)nc2n1`, the Urine volume came out at 0.48 mL with Rattus norvegicus [1], 1.78 mL in the series with Rattus norvegicus [4] and 2.73 mL in the series with Rattus norvegicus [18]. The figures for the “Urinary Na+” value in the series with Rattus norvegicus [2], in the series on Rattus norvegicus [19] and in the series with Rattus norvegicus [22] were 0.46 m equiv, 0.04 m equiv and 0.19 m equiv, respectively. The K in the series with Rattus norvegicus [3] was 0.21 m equiv 6hr-1 kg-1 (body weight)-1; in the series on Rattus norvegicus [7], 0.18 m equiv 6hr-1 kg-1 (body weight)-1; in the series with Rattus norvegicus [13] it was 0.14 m equiv 6hr-1 kg-1 (body weight)-1; in the series on Rattus norvegicus [20], 0.5 m equiv 6hr-1 kg-1 (body weight)-1. The V is 32.87 ml 6hr-1 (kg of body weight)-1 with Rattus norvegicus [5], 38.1 ml 6hr-1 (kg of body weight)-1 in the series with Rattus norvegicus [15], 31.39 ml 6hr-1 (kg of body weight)-1 in the series on Rattus norvegicus [16] and 52 ml 6hr-1 (kg of body weight)-1 with Rattus norvegicus [17]. Further, the Na is recorded as 2.88 m equiv 6hr-1 kg-1 (body weight)-1 in the series with Rattus norvegicus [6], 2.61 m equiv 6hr-1 kg-1 (body weight)-1 with Rattus norvegicus [8] and 3.32 m equiv 6hr-1 kg-1 (body weight)-1 with Rattus norvegicus [14]. Also, the LD50 in [9] was 344 mg/kg. In addition, the Cl- in the series on Rattus norvegicus [10] was 1.83 m equiv 6hr-1 kg-1 (body weight)-1; in the series with Rattus norvegicus [11], 1.34 m equiv 6hr-1 kg-1 (body weight)-1; with Rattus norvegicus [12], 2.8 m equiv 6hr-1 kg-1 (body weight)-1; in the series on Rattus norvegicus [23], 0.88 m equiv 6hr-1 kg-1 (body weight)-1. Moreover, the ED2 with Rattus norvegicus [21] worked out at 3.8 mg/kg.
